Measurements taken from ChEMBL document CHEMBL4699658, “EST64454: a Highly Soluble σ Receptor Antagonist Clinical Candidate for Pain Management” (J Med Chem, 2020).
Values after ≈ are worked out from the molar mass of the structure shown.

Assays:
[1] = biological target: T1, Sigma non-opioid intracellular receptor 1 (Homo sapiens, UniProt Q99720); experiment: Displacement of [3H]-(+)-pentazocine from human sigma1 receptor expressed in HEK293 cell membranes incubated for 120 mins by liquid scintillation counting method; design: species or system Cell membrane
[2] = biological target: Voltage-gated inwardly rectifying potassium channel KCNH2 (Homo sapiens, UniProt Q12809); experiment: Inhibition of human ERG expressed in CHO cells by patch clamp assay; type: cell-based
[3] = Displacement of [3H]-DTG from sigma2 receptor in guinea pig brain membranes incubated for 120 mins by liquid scintillation counting method; type: cell membranes, Cavia porcellus, Cell membrane
In short: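 Guinea pig brain membranes (200 μg) incubated with 10 nM [³H]-DTG in 50 mM Tris-HCl pH 8, σ1R masked with 400 nM (+)-SKF10047, at 25 °C for 120 min. Nonspecific binding defined by 10 μM haloperidol. Filtration, three washes with ice-cold 50 mM Tris-HCl pH 7.4, scintillation counting. Ki given as mean of two determinations.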

Cavia porcellus = organism: Cavia porcellus; experiment: Displacement of [3H]-DTG from sigma2 receptor in guinea pig brain membranes at 1 uM incubated for 120 mins by liquid scintillation counting method relative to control; conditions: Cell membrane
[4] = Lipophilicity, logP of compound; type: physicochemical; conditions: octanol/water
In short: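 Log P determined by a pHmetric technique on a GlpKa or Sirius-T3 instrument.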

Mus musculus [5] = experiment: Analgesic activity in orally dosed mouse model of […]-induced mechanical hypersensitivity-induced pain assessed as reduction in mechanical hypersensitivity at 80 mg/kg, po; type: functional; design: scale not given: the % may be the effect or the level left
[6] = AUC (0 to infinity) in Wistar rat at 10 mg/kg, po by HPLC-MS/MS analysis; type: ADME, organism-based; design: route oral, time infinity, dose 10 mg/kg; conditions: in vivo
In short: (§1)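 Male Wistar rats (250−300 g), groups of two, dosed orally at 10 mg/kg in 0.5% hydroxypropyl methylcellulose or iv at 1 mg/kg in saline. Serial blood into heparinized tubes (saphenous vein or cardiac puncture). Plasma kept at −80 °C and measured by HPLC-MS/MS after protein precipitation. Noncompartmental analysis gave parameters; clearance given as % liver blood flow.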

[7] = AUC (0 to infinity) in CD1 mouse at 10 mg/kg, po by HPLC-MS/MS analysis; type: ADME, organism-based; design: time infinity, route oral, dose 10 mg/kg; conditions: in vivo
In short: (§2)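 Male CD1 mice (25−30 g), groups of 16, given 10 mg/kg orally in 0.5% hydroxypropyl methylcellulose or 1 mg/kg iv in saline. Blood drawn at several times (saphenous vein or intracardiac puncture) into heparinized tubes. Plasma spun at 4 °C, stored at −80 °C, protein-precipitated and assayed by HPLC-MS/MS. Parameters from noncompartmental analysis of concentration−time curves; clearance expressed as % liver blood flow.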

[8] = Genotoxicity in Salmonella typhimurium by Ames test; type: toxicity; conditions: salmonella enterica subsp. enterica serovar typhimurium
[9] = Volume of distribution at steady state in CD1 mouse at 10 mg/kg, po by HPLC-MS/MS analysis; type: ADME, organism-based; conditions: in vivo; in short: as §2
[10] = Permeability in human Caco-2 cells; type: ADME, cell-based; conditions: read-out: permeability
[11] = Oral bioavailability in CD1 mouse at 10 mg/kg by HPLC-MS/MS analysis; type: ADME, organism-based; conditions: in vivo; in short: as §2
[12] = Cmax in CD1 mouse at 10 mg/kg, po by HPLC-MS/MS analysis; type: ADME, organism-based; design: route oral, dose 10 mg/kg; conditions: in vivo; in short: as §2
Mus musculus [13] = experiment: Analgesic activity in orally dosed mouse model of intraplantar capsaicin-induced mechanical hypersensitivity-induced pain assessed as reduction in mechanical hypersensitivity; type: functional; conditions: po
[14] = Elimination half life in Wistar rat at 10 mg/kg, po by HPLC-MS/MS analysis; type: ADME, organism-based; conditions: in vivo, read-out: beta t1/2 (converted); in short: as §1
[15] = Elimination half life in CD1 mouse at 10 mg/kg, po by HPLC-MS/MS analysis; type: ADME, organism-based; conditions: in vivo, read-out: beta t1/2 (converted); in short: as §2
[16] = Oral bioavailability in Wistar rat at 10 mg/kg by HPLC-MS/MS analysis; type: ADME, organism-based; conditions: in vivo; in short: as §1
[17] = Induction of CYP450 expression in human HepaRG cells at 50 uM; type: ADME, cell-based
In short: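 HepaRG cells exposed to compound at concentrations up to 50 μM; CYP induction assessed.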

[18] = Volume of distribution at steady state in Wistar rat at 10 mg/kg, po by HPLC-MS/MS analysis; type: ADME, organism-based; conditions: in vivo; in short: as §1
[19] = Clearance in Wistar rat at 10 mg/kg, po by HPLC-MS/MS analysis relative to liver blood flow; type: ADME, organism-based; conditions: in vivo
[20] = Clearance in CD1 mouse at 10 mg/kg, po by HPLC-MS/MS analysis relative to liver blood flow; type: ADME, organism-based; conditions: in vivo
[21] = biological target: T1, Sigma non-opioid intracellular receptor 1; experiment: Antagonist activity at human sigma1 receptor expressed in HEK293 cell membranes assessed as ratio of Ki without phenytoin/Ki with phenytoin by [3H]-(+)-pentazocine displacement assay; conditions: Cell membrane, filed as antagonist
[22] = Cmax in Wistar rat at 10 mg/kg, po by HPLC-MS/MS analysis; type: ADME, organism-based; design: route oral, dose 10 mg/kg; conditions: in vivo; in short: as §1
HepG2 = experiment: Toxicity in human HepG2 cells assessed as reduction in cell viability up to 100 uM by MTT assay; type: cell-based
In short: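 HepG2 cells exposed to compound at up to 100 μM; viability read by MTT assay.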

[23] = Aqueous solubility of compound; type: physicochemical
[24] = Thermodynamic solubility in pH 2 buffer; type: physicochemical; conditions: read-out: Therm_solubility
[25] = Thermodynamic solubility in pH 7.4 buffer; type: physicochemical; conditions: read-out: Therm_solubility

Voltage-gated inwardly rectifying potassium channel KCNH2, sequence (Q12809 whole entry): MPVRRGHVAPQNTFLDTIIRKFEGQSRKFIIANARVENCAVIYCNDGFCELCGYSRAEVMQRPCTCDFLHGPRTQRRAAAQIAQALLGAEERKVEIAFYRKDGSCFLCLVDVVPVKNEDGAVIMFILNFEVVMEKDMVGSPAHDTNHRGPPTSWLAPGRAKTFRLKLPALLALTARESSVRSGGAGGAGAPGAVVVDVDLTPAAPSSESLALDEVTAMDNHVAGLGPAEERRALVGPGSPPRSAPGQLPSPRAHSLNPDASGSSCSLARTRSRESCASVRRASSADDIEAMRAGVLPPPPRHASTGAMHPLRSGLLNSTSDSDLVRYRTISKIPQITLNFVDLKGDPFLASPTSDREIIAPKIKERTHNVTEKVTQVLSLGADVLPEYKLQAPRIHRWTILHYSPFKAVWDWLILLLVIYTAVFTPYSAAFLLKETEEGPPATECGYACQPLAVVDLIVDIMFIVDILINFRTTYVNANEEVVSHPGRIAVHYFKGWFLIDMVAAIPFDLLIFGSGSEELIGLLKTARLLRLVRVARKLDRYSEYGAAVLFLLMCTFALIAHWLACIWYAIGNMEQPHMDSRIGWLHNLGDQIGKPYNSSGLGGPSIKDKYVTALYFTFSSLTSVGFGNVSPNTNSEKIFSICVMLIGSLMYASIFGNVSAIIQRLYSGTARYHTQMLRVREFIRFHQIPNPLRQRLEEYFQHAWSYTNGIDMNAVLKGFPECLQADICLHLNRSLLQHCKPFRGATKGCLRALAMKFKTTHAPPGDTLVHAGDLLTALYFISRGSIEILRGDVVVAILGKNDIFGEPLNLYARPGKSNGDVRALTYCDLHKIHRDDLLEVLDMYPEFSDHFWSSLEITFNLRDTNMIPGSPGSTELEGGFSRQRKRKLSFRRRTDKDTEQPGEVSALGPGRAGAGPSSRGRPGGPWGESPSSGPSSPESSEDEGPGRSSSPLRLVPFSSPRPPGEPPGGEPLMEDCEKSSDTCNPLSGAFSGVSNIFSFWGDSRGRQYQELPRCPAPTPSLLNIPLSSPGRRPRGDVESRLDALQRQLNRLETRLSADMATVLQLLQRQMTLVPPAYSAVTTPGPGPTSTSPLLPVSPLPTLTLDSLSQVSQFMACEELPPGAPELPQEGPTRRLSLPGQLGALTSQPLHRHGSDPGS
T1 sequence (Q99720 whole entry): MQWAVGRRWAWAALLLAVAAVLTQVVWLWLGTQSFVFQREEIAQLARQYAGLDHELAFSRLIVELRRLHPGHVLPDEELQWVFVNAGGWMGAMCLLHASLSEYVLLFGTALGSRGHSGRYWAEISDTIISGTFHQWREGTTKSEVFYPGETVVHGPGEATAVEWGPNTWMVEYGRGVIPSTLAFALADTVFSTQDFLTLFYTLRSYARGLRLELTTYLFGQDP

Q: With `Cc1cc(COCCN2CCNCC2)nn1-c1ccc(Cl)c(Cl)c1` as the compound, how does the Ki [1] read?
A: The Ki was 278 nM.

Q: For `CC(=O)N1CCN(CCOCc2cc(C)n(-c3ccc(F)c(F)c3)n2)CC1`, which IC50 [2] is on record?
A: Its IC50 is greater than 10000 nM.

Q: And the Ki [1]?
A: The Ki was 58 nM.

Q: What about the Ki [3] of the same compound?
A: Its Ki is greater than 10000 nM.

Q: With `Clc1ccc(-n2ccc(COCCN3CCOCC3)n2)cc1Cl` as the compound, how does the Ki [1] read?
A: The Ki was 2 nM.

Q: What about the Ki [3] of the same compound?
A: Its Ki is 137 nM.

Q: For `Cc1cc(CCCN2CCOCC2)nn1-c1ccc(Cl)c(Cl)c1`, which Ki [1] is on record?
A: Its Ki is 5 nM.

Q: What about the Ki [3] of the same compound?
A: Its Ki is 232 nM.

Q: What does the source list for `Cc1cc(COCCN2CCCCC2)nn1-c1ccc(Cl)c(Cl)c1`?
A: Ki [1]: 2 nM; Ki [3]: 28 nM

Q: What does the source list for `Cc1cc(COCCN2CCOCC2)nn1-c1ccc2ccccc2c1`?
A: Ki [1]: 209 nM; Ki [3]: > 1000 nM; inhibition (Cavia porcellus): < 50%

Q: Which results are given for `Cc1cc(COCCN2CCOCC2)nn1C1CCCC1`?
A: Ki [1]: 240 nM; Ki [3]: > 10000 nM

Q: With `CC(=O)N1CCN(CCOCc2cc(C)n(-c3ccc(Cl)c(Cl)c3)n2)CC1` as the compound, how does the IC50 [2] read?
A: The IC50 was greater than 10000 nM.

Q: What about the Ki [1] of the same compound?
A: The Ki was 15 nM.

Q: And the Ki [3]?
A: The Ki was greater than 1000 nM.

Q: And the inhibition (Cavia porcellus)?
A: Its inhibition is less than 50%.

Q: What does the source list for `CC(=O)N1CCN(CCOCc2ccn(-c3ccc(F)c(F)c3)n2)CC1.Cl`?
A: logP [4]: 1.7; Activity (Mus musculus [5]): 95%; AUC(0-inf) [6]: 2640 ng·h/mL; AUC(0-inf) [7]: 1430 ng·h/mL; Activity [8]: Non-Toxic; IC50 [2]: > 10000 nM; Vdss [9]: 4.4 L/kg; Papp [10]: 51.5 ×10⁻⁶ cm/s; bioavailability [11]: 69%; Cmax [12]: 771 ng/mL; ED50 (Mus musculus [13]): 33 mg/kg; half-life [14]: < 1 h; half-life [15]: 3.4 h; bioavailability [16]: 60%; Activity [17]: Non-Toxic; Vdss [18]: 1.2 L/kg; Ki [1]: 22 nM; CL [19]: 70%; CL [20]: 89%; Ratio Ki [21]: 0.9; Ki [3]: > 10000 nM; Cmax [22]: 1180 ng/mL; Activity (HepG2): Non-Toxic

Q: Which results are given for `CC(=O)N1CCN(CCCOCc2cc(C)n(-c3ccc(Cl)c(Cl)c3)n2)CC1`?
A: IC50 [2]: 4080 nM; Ki [1]: 9 nM; Ki [3]: > 1000 nM; inhibition (Cavia porcellus): < 50%

Q: With `O=C(CCCN1CCC(O)(c2ccc(Cl)cc2)CC1)c1ccc(F)cc1` [HALOPERIDOL] as the compound, how does the Ki [3] read?
A: The Ki was 22 nM.

Q: With `Cc1cc(OCCN2CCOCC2)nn1-c1ccc2ccccc2c1` as the compound, how does the Activity (Mus musculus [5]) read?
A: Its Activity is 54%.

Q: What about the AUC(0-inf) [6] of the same compound?
A: Its AUC(0-inf) is 428 ng·h/mL.

Q: And the AUC(0-inf) [7]?
A: The AUC(0-inf) was 958 ng·h/mL.

Q: What about the Vdss [9] of the same compound?
A: Its Vdss is 2.2 L/kg.

Q: What about the solubility [23] of the same compound?
A: The solubility was 200 µg/mL (≈ 593 µM).

Q: And the bioavailability [11]?
A: Its bioavailability is 34%.

Q: What about the Cmax [12] of the same compound?
A: The Cmax was 622 ng/mL.

Q: And the half-life [14]?
A: Its half-life is 1.2 h.

Q: And the half-life [15]?
A: Its half-life is 0.7 h.

Q: What about the bioavailability [16] of the same compound?
A: The bioavailability was 15%.

Q: And the Vdss [18]?
A: The Vdss was 2.9 L/kg.

Q: And the CL [19]?
A: Its CL is 109%.

Q: What about the CL [20] of the same compound?
A: Its CL is 65%.

Q: And the Ki [3]?
A: The Ki was greater than 1000 nM.

Q: What about the solubility thermodynamic [24] of the same compound?
A: The solubility thermodynamic was 230 µg/mL (≈ 682 µM).

Q: And the Cmax [22]?
A: Its Cmax is 301 ng/mL.

Q: And the inhibition (Cavia porcellus)?
A: The inhibition was less than 50%.

Q: What about the solubility thermodynamic [25] of the same compound?
A: Its solubility thermodynamic is 230 µg/mL (≈ 682 µM).

Q: Which Ki [1] does the source give for `Cc1cc(COCCN2CCOCC2)nn1-c1ccc(Cl)c(Cl)c1` here?
A: The Ki was 14 nM.

Q: And the Ki [3]?
A: Its Ki is 399 nM.

Q: What does the source list for `Cc1cc(CCCCN2CCOCC2)nn1-c1ccc(Cl)c(Cl)c1`?
A: Ki [1]: 9 nM; Ki [3]: 116 nM

Q: What does the source list for `Cc1cc(COCCN2CCCC2)nn1-c1ccc(Cl)c(Cl)c1`?
A: IC50 [2]: 5120 nM; Ki [1]: 6 nM; Ki [3]: 27 nM

Q: Which Ki [3] does the source give for `CC(C)=CCN1CC[C@]2(C)c3cc(O)ccc3C[C@H]1[C@H]2C` [(+)-PENTAZOCINE] here?
A: The Ki was 719 nM.

Q: Which results are given for `Cc1cc(COCCN2C[C@@H](C)O[C@@H](C)C2)nn1-c1ccc(Cl)c(Cl)c1`?
A: Ki [1]: 3 nM; Ki [3]: 180 nM

Q: With `Cc1ccccc1NC(=N)Nc1ccccc1C` [DITOLYLGUANIDINE] as the compound, how does the Ki [3] read?
A: The Ki was 23 nM.
